Data set [1] deals with HT-29. Description: Antiproliferative activity against human HT-29 cells at 30 to 300 uM after 48 hrs under normoxic conditions by MTT assay. In kind it is functional, cell-based. The essentials:
(§1)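 HT-29 colon cancer cells in DMEM high glucose with 20% FBS were seeded at 1·10^4/well. After 24 h they were exposed to 0–300 μM compound for 16, 48 or 72 h in air (20% O2, 5% CO2, 37 °C). MTT (1 mg/ml) was added for 30 min, formazan dissolved in DMSO and read at 550 nm. Viability is relative to untreated control (100%). Quadruplicates on ≥3 cell batches, mean ± SEM.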
(Tetrazolium assays rely on reduction of a dye to a coloured formazan, in cell work by metabolically active cells.)

The target in the next data set is Carbonic anhydrase 2 (Homo sapiens, UniProt P00918). Put plainly: Inhibition of human CA2 after 15 mins by stopped-flow CO2 hydration assay.
For another data set, the target named is Carbonic anhydrase 1 (Homo sapiens, UniProt P00915). Description: Inhibition of human CA1 after 15 mins by stopped-flow CO2 hydration assay.
Chain of Carbonic anhydrase 1 (P00915 whole entry): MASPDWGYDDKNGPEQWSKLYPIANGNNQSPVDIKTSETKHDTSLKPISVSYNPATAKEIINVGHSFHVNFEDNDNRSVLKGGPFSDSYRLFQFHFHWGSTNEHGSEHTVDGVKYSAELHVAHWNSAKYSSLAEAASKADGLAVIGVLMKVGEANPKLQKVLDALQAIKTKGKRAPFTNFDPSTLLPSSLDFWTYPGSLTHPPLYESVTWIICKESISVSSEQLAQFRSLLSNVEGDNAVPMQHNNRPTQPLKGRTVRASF
Data set [2] relates to HT-29. Put plainly: Antiproliferative activity against human HT-29 cells at 100 uM after 48 hrs under normoxic conditions by MTT assay. It counts as functional. A digest of the protocol:
as §1

The next data set addresses Carbonic anhydrase 12 (Homo sapiens, UniProt O43570). Description: Inhibition of human CA12 after 15 mins by stopped-flow CO2 hydration assay.
Data set [3] concerns HT-29. Put plainly: Antiproliferative activity against human HT-29 cells at 30 to 300 uM after 72 hrs under hypoxic conditions by MTT assay. It counts as functional, cell-based. The essentials:
(§2)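 Hypoxic workstation at 0.1% O2, 5% CO2 and residual N2. HT-29 cells (DMEM high glucose, 20% FBS; 1·10^4/well) were treated 24 h post-plating with 0–300 μM compound for 16, 48 or 72 h. Viability was measured by MTT reduction (1 mg/ml, 30 min, 37 °C; DMSO-dissolved formazan, A550) and expressed as % of untreated control. Quadruplicates, ≥3 batches, mean ± SEM.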

Data set [4] has as its system HT-29. Put plainly: Antiproliferative activity against human HT-29 cells at 100 uM after 72 hrs under hypoxic conditions by MTT assay. It counts as functional. A digest of the protocol: as §2
A further data set deals with Carbonic anhydrase 9 (Homo sapiens, UniProt Q16790). Put plainly: Inhibition of human CA9 after 15 mins by stopped-flow CO2 hydration assay.
Data set [5] relates to HT-29. Put plainly: Antiproliferative activity against human HT-29 cells at 30 to 300 uM after 16 hrs under normoxic conditions by MTT assay. In kind it is functional, cell-based. The essentials:
as §1

Data set [6] is described as follows: Solubility of the compounds at 300 uM. In kind it is physicochemical.
The test system of data set [7] is HT-29. Put plainly: Antiproliferative activity against human HT-29 cells at 30 to 100 uM after 16 hrs under normoxic conditions by MTT assay. It counts as functional, cell-based. The essentials:
as §1

Data set [8] deals with HT-29. Put plainly: Antiproliferative activity against human HT-29 cells at 30 to 300 uM after 48 hrs under hypoxic conditions by MTT assay. It counts as functional, cell-based. A digest of the protocol:
as §2

Data set [9] has as its system HT-29. Put plainly: Antiproliferative activity against human HT-29 cells at 30 to 100 uM after 48 hrs under normoxic conditions by MTT assay. It counts as functional, cell-based. The essentials:
as §1

Data set [10] deals with HT-29. Put plainly: Antiproliferative activity against human HT-29 cells at 30 to 100 uM after 72 hrs under normoxic conditions by MTT assay. It counts as functional, cell-based. A digest of the protocol: as §1
The subject of data set [11] is HT-29. Put plainly: Antiproliferative activity against human HT-29 cells at 30 to 100 uM after 72 hrs under hypoxic conditions by MTT assay. In kind it is functional, cell-based. The essentials:
as §2

Data set [12] relates to HT-29. Put plainly: Antiproliferative activity against human HT-29 cells at 30 uM after 48 hrs under hypoxic conditions by MTT assay. It counts as functional. The essentials: as §2

Molecules are shown by their SMILES. Activity calls are given as the source filed them. The rule behind the calls is not given here.

Chain of Carbonic anhydrase 12 (O43570 whole entry): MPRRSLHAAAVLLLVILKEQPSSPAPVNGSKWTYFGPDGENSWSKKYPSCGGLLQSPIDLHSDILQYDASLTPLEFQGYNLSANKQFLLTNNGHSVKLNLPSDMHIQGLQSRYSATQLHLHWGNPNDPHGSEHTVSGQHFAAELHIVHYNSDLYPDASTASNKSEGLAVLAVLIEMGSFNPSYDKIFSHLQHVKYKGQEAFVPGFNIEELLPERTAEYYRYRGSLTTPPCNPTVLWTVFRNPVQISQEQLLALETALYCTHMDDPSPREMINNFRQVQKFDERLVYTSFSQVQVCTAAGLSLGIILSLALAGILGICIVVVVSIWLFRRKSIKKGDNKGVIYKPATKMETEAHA

As to `Cc1nn(-c2ccccc2)c2c1c(=O)oc1ccc(NC(=O)c3ccccc3)cc12`, the result in the data set on HT-29 [1], in the data set on HT-29 [3] and with HT-29 [5] was Active. Besides, the Ki is more than 10 µM at Carbonic anhydrase 2, more than 10 µM at Carbonic anhydrase 1, more than 10 µM on Carbonic anhydrase 12 and 0.0153 µM on Carbonic anhydrase 9. In addition, the Activity in the data set with HT-29 [2] is 50%; in the data set with HT-29 [4] it was 40%.
Take `CC(=O)c1c(O)c2cc(Br)ccc2oc1=O`: the solubility entry in [6] is “Insoluble”. Also, the Ki was more than 10 µM at Carbonic anhydrase 2, more than 10 µM at Carbonic anhydrase 1, 0.0056 µM on Carbonic anhydrase 12 and 0.0082 µM at Carbonic anhydrase 9. The outcome in the data set on HT-29 [7], in the data set on HT-29 [8], in the data set with HT-29 [9], in the data set with HT-29 [10] and in the data set with HT-29 [11] was Active. The Activity in the data set on HT-29 [2] came to 35%.
On to `O=c1oc2ccccc2c2c1cnn2-c1ccccc1`, for which the outcome in the data set with HT-29 [1], with HT-29 [8] and in the data set on HT-29 [5] was Active. In addition, the Ki at Carbonic anhydrase 2 is more than 10 µM; at Carbonic anhydrase 1, more than 10 µM; at Carbonic anhydrase 12 it was more than 10 µM; at Carbonic anhydrase 9 it was 0.0301 µM. Also, in the data set with HT-29 [12], the Activity entry was “<=70%”.

Broadly, the Ki is a dissociation constant, usually derived from enzyme kinetics or from competition with a known ligand.

Values taken from ChEMBL document CHEMBL4145519, “Structural investigations on coumarins leading to chromeno[4,3-c]pyrazol-4-ones and pyrano[4,3-c]pyrazol-4-ones: New scaffolds for the design of the tumor-associated carbonic anhydrase isoforms IX and XII” (Eur J Med Chem, 2018).
